Data published in ChEMBL document CHEMBL1142960, “Synthesis and structure-activity relationships for 2,4-dinitrobenzamide-5-mustards as prodrugs for the Escherichia coli nfsB nitroreductase in gene therapy” (J Med Chem, 2007).
pIC50: −log10 of the molar value. Converted amounts (≈) assume the structure as drawn.

Tested on: V79
Experiment: Antiproliferative activity against chinese hamster wild-type V79 NTR-ve cells after 18 hrs
Type: functional, cell-based
Settings: Cricetulus griseus, V79, 18 h

| SMILES | pIC50 |
| --- | --- |
| O=C(O)CCNC(=O)c1cc(N(CCBr)CCBr)c([N+](=O)[O-])cc1[N+](=O)[O-] | 4.27 |
| O=C(NC(CO)(CO)CO)c1cc(N(CCCl)CCCl)c([N+](=O)[O-])cc1[N+](=O)[O-] | 2.98 |
| CS(=O)(=O)c1cc([N+](=O)[O-])c(N(CCCl)CCCl)cc1C(=O)NCC(O)CO (centres undefined) | 3.07 |
| CS(=O)(=O)NC(=O)c1cc(N(CCCl)CCCl)c([N+](=O)[O-])cc1[N+](=O)[O-] | 3.48 |
| CC(O)CNC(=O)c1cc(N(CCCl)CCCl)c([N+](=O)[O-])cc1[N+](=O)[O-] (centres undefined) | 3.36 |

Tested on: V79
Experiment: Antiproliferative activity against chinese hamster V79 NTRpuro cells after 18 hrs
Type: functional, cell-based
Settings: Cricetulus griseus, V79, 18 h

| SMILES | pIC50 |
| --- | --- |
| O=C(O)CCNC(=O)c1cc(N(CCBr)CCBr)c([N+](=O)[O-])cc1[N+](=O)[O-] | 4.89 |
| O=C(NC(CO)(CO)CO)c1cc(N(CCCl)CCCl)c([N+](=O)[O-])cc1[N+](=O)[O-] | 4.89 |
| CS(=O)(=O)c1cc([N+](=O)[O-])c(N(CCCl)CCCl)cc1C(=O)NCC(O)CO (centres undefined) | 3.37 |
| CS(=O)(=O)NC(=O)c1cc(N(CCCl)CCCl)c([N+](=O)[O-])cc1[N+](=O)[O-] | 3.63 |
| CC(O)CNC(=O)c1cc(N(CCCl)CCCl)c([N+](=O)[O-])cc1[N+](=O)[O-] (centres undefined) | 4.68 |

Tested on: V79
Experiment: Selectivity ratio of IC50 for V79 NTR-ve cells to IC50 for V79 NTRpuro cells
Type: functional, Cricetulus griseus
Settings: not given

| SMILES | Ratio IC50 |
| --- | --- |
| O=C(O)CCNC(=O)c1cc(N(CCBr)CCBr)c([N+](=O)[O-])cc1[N+](=O)[O-] | 45 |
| O=C(NC(CO)(CO)CO)c1cc(N(CCCl)CCCl)c([N+](=O)[O-])cc1[N+](=O)[O-] | 91 |
| CS(=O)(=O)c1cc([N+](=O)[O-])c(N(CCCl)CCCl)cc1C(=O)NCC(O)CO (centres undefined) | 2.3 |
| CS(=O)(=O)NC(=O)c1cc(N(CCCl)CCCl)c([N+](=O)[O-])cc1[N+](=O)[O-] | 1.5 |
| CC(O)CNC(=O)c1cc(N(CCCl)CCCl)c([N+](=O)[O-])cc1[N+](=O)[O-] (centres undefined) | 21 |

Tested on: EMT6
Experiment: Antiproliferative activity against mouse wild type EMT6 NTR-ve cells after 18 hrs
Type: functional, cell-based
Settings: EMT6, 18 h

| SMILES | pIC50 |
| --- | --- |
| O=C(O)CCNC(=O)c1cc(N(CCBr)CCBr)c([N+](=O)[O-])cc1[N+](=O)[O-] | 4.40 |
| O=C(NC(CO)(CO)CO)c1cc(N(CCCl)CCCl)c([N+](=O)[O-])cc1[N+](=O)[O-] | 3.16 |
| CS(=O)(=O)c1cc([N+](=O)[O-])c(N(CCCl)CCCl)cc1C(=O)NCC(O)CO (centres undefined) | 2.92 |
| CS(=O)(=O)NC(=O)c1cc(N(CCCl)CCCl)c([N+](=O)[O-])cc1[N+](=O)[O-] | 3.35 |
| CC(O)CNC(=O)c1cc(N(CCCl)CCCl)c([N+](=O)[O-])cc1[N+](=O)[O-] (centres undefined) | 3.23 |

Tested on: EMT6
Experiment: Antiproliferative activity against mouse EMT6 NTRpuro cells after 18 hrs
Type: functional, cell-based
Settings: EMT6, 18 h

| SMILES | pIC50 |
| --- | --- |
| O=C(O)CCNC(=O)c1cc(N(CCBr)CCBr)c([N+](=O)[O-])cc1[N+](=O)[O-] | 5.62 |
| O=C(NC(CO)(CO)CO)c1cc(N(CCCl)CCCl)c([N+](=O)[O-])cc1[N+](=O)[O-] | 6.35 |
| CS(=O)(=O)c1cc([N+](=O)[O-])c(N(CCCl)CCCl)cc1C(=O)NCC(O)CO (centres undefined) | 3.72 |
| CS(=O)(=O)NC(=O)c1cc(N(CCCl)CCCl)c([N+](=O)[O-])cc1[N+](=O)[O-] | 3.56 |
| CC(O)CNC(=O)c1cc(N(CCCl)CCCl)c([N+](=O)[O-])cc1[N+](=O)[O-] (centres undefined) | 5.59 |

Tested on: EMT6
Experiment: Selectivity ratio of IC50 for EMT6 NTR-ve cells to IC50 forEMT6 NTRpuro cells
Type: functional, Mus musculus
Settings: not given

| SMILES | Ratio IC50 |
| --- | --- |
| O=C(O)CCNC(=O)c1cc(N(CCBr)CCBr)c([N+](=O)[O-])cc1[N+](=O)[O-] | 17 |
| O=C(NC(CO)(CO)CO)c1cc(N(CCCl)CCCl)c([N+](=O)[O-])cc1[N+](=O)[O-] | 1530 |
| CS(=O)(=O)c1cc([N+](=O)[O-])c(N(CCCl)CCCl)cc1C(=O)NCC(O)CO (centres undefined) | 6.4 |
| CS(=O)(=O)NC(=O)c1cc(N(CCCl)CCCl)c([N+](=O)[O-])cc1[N+](=O)[O-] | 2 |
| CC(O)CNC(=O)c1cc(N(CCCl)CCCl)c([N+](=O)[O-])cc1[N+](=O)[O-] (centres undefined) | 233 |

Tested on: WiDr
Experiment: Antiproliferative activity against human wild type WiDr NTR-ve cells after 18 hrs
Type: functional, cell-based
Settings: not given

| SMILES | pIC50 |
| --- | --- |
| O=C(O)CCNC(=O)c1cc(N(CCBr)CCBr)c([N+](=O)[O-])cc1[N+](=O)[O-] | 4.40 |
| O=C(NC(CO)(CO)CO)c1cc(N(CCCl)CCCl)c([N+](=O)[O-])cc1[N+](=O)[O-] | 3.15 |
| CS(=O)(=O)c1cc([N+](=O)[O-])c(N(CCCl)CCCl)cc1C(=O)NCC(O)CO (centres undefined) | 2.70 |
| CS(=O)(=O)NC(=O)c1cc(N(CCCl)CCCl)c([N+](=O)[O-])cc1[N+](=O)[O-] | 2.88 |
| CC(O)CNC(=O)c1cc(N(CCCl)CCCl)c([N+](=O)[O-])cc1[N+](=O)[O-] (centres undefined) | 3.23 |

Tested on: WiDr
Experiment: Antiproliferative activity against human WiDr NTRneo cells after 18 hrs
Type: functional, cell-based
Settings: not given

| SMILES | pIC50 |
| --- | --- |
| O=C(O)CCNC(=O)c1cc(N(CCBr)CCBr)c([N+](=O)[O-])cc1[N+](=O)[O-] | 5.12 |
| O=C(NC(CO)(CO)CO)c1cc(N(CCCl)CCCl)c([N+](=O)[O-])cc1[N+](=O)[O-] | 5.01 |
| CS(=O)(=O)c1cc([N+](=O)[O-])c(N(CCCl)CCCl)cc1C(=O)NCC(O)CO (centres undefined) | 3.00 |
| CS(=O)(=O)NC(=O)c1cc(N(CCCl)CCCl)c([N+](=O)[O-])cc1[N+](=O)[O-] | 3.65 |
| CC(O)CNC(=O)c1cc(N(CCCl)CCCl)c([N+](=O)[O-])cc1[N+](=O)[O-] (centres undefined) | 4.72 |

Tested on: WiDr
Experiment: Selectivity ratio of IC50 for WiDr NTR-ve cells to IC50 for WiDr NTRneo cells
Type: functional, Homo sapiens
Settings: not given

| SMILES | Ratio IC50 |
| --- | --- |
| O=C(O)CCNC(=O)c1cc(N(CCBr)CCBr)c([N+](=O)[O-])cc1[N+](=O)[O-] | 4.8 |
| O=C(NC(CO)(CO)CO)c1cc(N(CCCl)CCCl)c([N+](=O)[O-])cc1[N+](=O)[O-] | 61 |
| CS(=O)(=O)c1cc([N+](=O)[O-])c(N(CCCl)CCCl)cc1C(=O)NCC(O)CO (centres undefined) | 2 |
| CS(=O)(=O)NC(=O)c1cc(N(CCCl)CCCl)c([N+](=O)[O-])cc1[N+](=O)[O-] | 5.4 |
| CC(O)CNC(=O)c1cc(N(CCCl)CCCl)c([N+](=O)[O-])cc1[N+](=O)[O-] (centres undefined) | 30 |

Tested on: not listed separately
Experiment: Antiproliferative activity against human wild type Skov3 NTR-ve cells after 18 hrs
Type: functional, cell-based
Settings: not given

| SMILES | pIC50 |
| --- | --- |
| O=C(O)CCNC(=O)c1cc(N(CCBr)CCBr)c([N+](=O)[O-])cc1[N+](=O)[O-] | 4.17 |
| O=C(NC(CO)(CO)CO)c1cc(N(CCCl)CCCl)c([N+](=O)[O-])cc1[N+](=O)[O-] | 3.01 |
| CS(=O)(=O)c1cc([N+](=O)[O-])c(N(CCCl)CCCl)cc1C(=O)NCC(O)CO (centres undefined) | 2.63 |
| CS(=O)(=O)NC(=O)c1cc(N(CCCl)CCCl)c([N+](=O)[O-])cc1[N+](=O)[O-] | 2.98 |
| CC(O)CNC(=O)c1cc(N(CCCl)CCCl)c([N+](=O)[O-])cc1[N+](=O)[O-] (centres undefined) | 3.15 |

Tested on: not listed separately
Experiment: Antiproliferative activity against human Skov3 NTRneo cells after 18 hrs
Type: functional, cell-based
Settings: SK-OV-3, 18 h

| SMILES | pIC50 |
| --- | --- |
| O=C(O)CCNC(=O)c1cc(N(CCBr)CCBr)c([N+](=O)[O-])cc1[N+](=O)[O-] | 5.12 |
| O=C(NC(CO)(CO)CO)c1cc(N(CCCl)CCCl)c([N+](=O)[O-])cc1[N+](=O)[O-] | 5.38 |
| CS(=O)(=O)c1cc([N+](=O)[O-])c(N(CCCl)CCCl)cc1C(=O)NCC(O)CO (centres undefined) | 3.13 |
| CS(=O)(=O)NC(=O)c1cc(N(CCCl)CCCl)c([N+](=O)[O-])cc1[N+](=O)[O-] | 3.80 |
| CC(O)CNC(=O)c1cc(N(CCCl)CCCl)c([N+](=O)[O-])cc1[N+](=O)[O-] (centres undefined) | 5.02 |

Tested on: not listed separately
Experiment: Selectivity ratio of IC50 for Skov3 NTR-ve cells to IC50 for Skov3 NTRneo cells
Type: functional, Homo sapiens
Settings: not given

| SMILES | Ratio IC50 |
| --- | --- |
| O=C(O)CCNC(=O)c1cc(N(CCBr)CCBr)c([N+](=O)[O-])cc1[N+](=O)[O-] | 12 |
| O=C(NC(CO)(CO)CO)c1cc(N(CCCl)CCCl)c([N+](=O)[O-])cc1[N+](=O)[O-] | 205 |
| CS(=O)(=O)c1cc([N+](=O)[O-])c(N(CCCl)CCCl)cc1C(=O)NCC(O)CO (centres undefined) | 3.3 |
| CS(=O)(=O)NC(=O)c1cc(N(CCCl)CCCl)c([N+](=O)[O-])cc1[N+](=O)[O-] | 6.7 |
| CC(O)CNC(=O)c1cc(N(CCCl)CCCl)c([N+](=O)[O-])cc1[N+](=O)[O-] (centres undefined) | 75 |

Tested on: not listed separately
Experiment: Solubility in alpha MEM
Type: physicochemical
Settings: not given
Procedure, shortened: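 Solubility (mM) in α-MEM with 5% fetal calf serum at ambient temperature, measured by HPLC.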

| SMILES | solubility |
| --- | --- |
| O=C(O)CCNC(=O)c1cc(N(CCBr)CCBr)c([N+](=O)[O-])cc1[N+](=O)[O-] | 8.4 mM (≈ 4300 µg/mL) |
| O=C(NC(CO)(CO)CO)c1cc(N(CCCl)CCCl)c([N+](=O)[O-])cc1[N+](=O)[O-] | 1.8 mM (≈ 819 µg/mL) |
| CS(=O)(=O)c1cc([N+](=O)[O-])c(N(CCCl)CCCl)cc1C(=O)NCC(O)CO (centres undefined) | 16 mM (≈ 7330 µg/mL) |
| CS(=O)(=O)NC(=O)c1cc(N(CCCl)CCCl)c([N+](=O)[O-])cc1[N+](=O)[O-] | 17 mM (≈ 7300 µg/mL) |
| CC(O)CNC(=O)c1cc(N(CCCl)CCCl)c([N+](=O)[O-])cc1[N+](=O)[O-] (centres undefined) | 1.2 mM (≈ 491 µg/mL) |

Tested on: not listed separately
Experiment: Stability in alpha MEM at 37 degC after 24 hrs
Type: physicochemical
Settings: read-out: Stability
Procedure, shortened: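 Percent parent compound remaining, by HPLC, after holding in α-MEM with 5% fetal calf serum at 37 °C for 24 h.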

| SMILES | remaining at 24 h |
| --- | --- |
| O=C(NC(CO)(CO)CO)c1cc(N(CCCl)CCCl)c([N+](=O)[O-])cc1[N+](=O)[O-] | 97% |
| CS(=O)(=O)c1cc([N+](=O)[O-])c(N(CCCl)CCCl)cc1C(=O)NCC(O)CO (centres undefined) | 106% |
| CS(=O)(=O)NC(=O)c1cc(N(CCCl)CCCl)c([N+](=O)[O-])cc1[N+](=O)[O-] | 100% |
| CC(O)CNC(=O)c1cc(N(CCCl)CCCl)c([N+](=O)[O-])cc1[N+](=O)[O-] (centres undefined) | 107% |
